Only some compounds are listed: those with a hit (about 1.6% of all), similar ones and a draw of the others.
UHRF1 MBD2 ctr: human UHRF1 methylated DNA binding inhibitors; actives 0.75% (n = 370,000); inhibition, % at 4.4 µM; UHRF1 binding to methylated oligo, TR-FRET; Q96T88; AID 687016; in the data active = inhibition above about 21%;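 also: UHRF1 SRA domain binding a hemimethylated CpG hairpin DNA probe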
Target sequence (Q96T88 whole entry, looked up, the tested form may be a part): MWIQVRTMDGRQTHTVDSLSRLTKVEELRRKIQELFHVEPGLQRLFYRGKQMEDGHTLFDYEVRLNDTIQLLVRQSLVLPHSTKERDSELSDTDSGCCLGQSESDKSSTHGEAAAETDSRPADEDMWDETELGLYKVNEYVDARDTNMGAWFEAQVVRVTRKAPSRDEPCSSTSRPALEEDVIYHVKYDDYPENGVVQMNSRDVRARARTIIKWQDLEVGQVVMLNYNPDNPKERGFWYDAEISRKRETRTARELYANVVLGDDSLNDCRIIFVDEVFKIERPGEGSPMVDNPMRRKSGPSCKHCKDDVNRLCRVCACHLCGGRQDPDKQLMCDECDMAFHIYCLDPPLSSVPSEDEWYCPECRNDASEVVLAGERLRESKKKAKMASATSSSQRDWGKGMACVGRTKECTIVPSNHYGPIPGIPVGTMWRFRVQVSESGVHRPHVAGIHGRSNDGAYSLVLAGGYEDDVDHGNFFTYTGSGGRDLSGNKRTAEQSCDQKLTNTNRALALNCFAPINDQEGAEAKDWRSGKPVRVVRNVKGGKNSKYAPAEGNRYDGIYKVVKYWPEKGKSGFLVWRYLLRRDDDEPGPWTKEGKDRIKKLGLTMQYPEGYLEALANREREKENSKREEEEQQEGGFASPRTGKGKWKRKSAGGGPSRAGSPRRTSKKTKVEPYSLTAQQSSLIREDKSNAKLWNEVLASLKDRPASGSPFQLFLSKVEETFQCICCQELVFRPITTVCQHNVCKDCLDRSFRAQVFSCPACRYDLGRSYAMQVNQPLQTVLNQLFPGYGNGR
MBD2 inh: inhibitors of human MBD2 binding to methylated oligonucleotide. inhibition, % at 4.4 µM. TR-FRET. Q9UBB5. actives 0.31% (n = 370,000); in the data active = inhibition above about 13%
LEDGF integ inh: blocks HIV-1 LEDGF/p75-dependent DNA integration; TR-FRET IN-LEDGF/p75 DNA integration, Eu/Cy5; inhibition, % at 3.7 µM; actives 0.64% (n = 370,000); AID 743269;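 active = inhibition above the screen-wide mean plus 3 SD, cut at about 13% in these data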;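 also: signal is the Cy5 over europium emission ratio at 671 and 618 nm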
TDP2 absorb: TDP2 (human) inhibition, absorbance primary screen | O95551 | recombinant TDP2, T5PNP hydrolysis, p-nitrophenol absorbance 415 nm | inhibition, % at 12.8 µM | actives 0.34% (n = 370,000) | AID 720702;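 active = inhibition above the mean of all tested compounds plus 3 SD, set per campaign, cut at about 25% in these data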
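System – recombinant human TDP2 · Quantity – TDP2 enzyme at 120 nM final · Doses – single concentration, 12.8 µM nominal, with 1% DMSO · Incubation – 2 h at 37 °C · Measured by – epi absorbance of p-nitrophenol freed from T5PNP by hydrolysis · Read-out – % inhibition relative to enzyme-containing and enzyme-free wells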
TDP2 confirm: human TDP2 inhibition, confirmation; shares compounds with TDP2 absorb; recombinant human TDP2, absorbance read-out; inhibition, % at 12.8 µM; actives 22% (n = 1,100); in the data active = inhibition above about 25%
A number is an active result; . = inactive; / = no result given.

SMILES	UHRF1 MBD2 ctr	MBD2 inh	LEDGF integ inh	TDP2 absorb	TDP2 confirm
Cc1[nH]n(-c2ccc(Cl)cc2)c(=O)c1/C=N/c1nnc(-c2ccccc2)s1	.	.	.	37	.
Cc1ccccc1OCCC(=O)OCC(=O)c1c(N)n(CC(C)C)c(=O)n(C)c1=O	.	.	.	29	.
CCCOc1ccc(N)cc1N	.	.	38	29	.
COC(=O)c1ccc2nc(-c3ccc(OC)c(OC)c3)c(Cc3ccsc3)n2c1	.	.	.	.	/
COC(=O)[C@]1(Cc2ccccc2)N[C@H](CN(C)S(=O)(=O)c2ccc(C(F)(F)F)cc2)[C@@H]2C(=O)N(Cc3ccccc3)C(=O)[C@@H]21	.	.	.	.	/
CC1CCN(CCCNC(=O)c2ccc(CS(=O)(=O)Cc3ccc(Cl)cc3)o2)CC1	.	.	.	27	.
CC1CC(C)CN(C(=O)COC(=O)c2ccc(N3CCCC3=O)cc2)C1 (stereo not given)	.	.	.	.	/
Cc1c(O)nc(SCC(=O)Nc2cccc(C(F)(F)F)c2)n(-c2ccccc2)c1=O	.	.	.	.	/
COc1cc(CCC(=O)OCC(=O)Nc2ccc(F)c(F)c2)cc(OC)c1OC	.	.	.	.	/
CCN(CC)S(=O)(=O)c1ccc(N2CCN(S(=O)(=O)c3ccccc3)CC2)nc1	.	.	.	25	.
Cc1[nH]c(C)c(S(=O)(=O)N(C)Cc2ccccc2)c1C(=O)N1CCCC1	.	.	.	28	.
CCOP(=O)(OCC)C(NC(=O)Nc1ccccc1)C(N)=O (stereo not given)	.	.	.	.	/
Cc1cc(C)c(C(N)=O)c(Nc2cccc3ccccc23)n1	.	.	.	25	.
COc1cc(OC)c(NC(=O)CCNS(=O)(=O)c2ccc3c(c2)CC(C)N3C(C)=O)cc1Cl (stereo not given)	.	.	.	31	.
COC(=O)[C@H]1C[C@H](O)CN1S(=O)(=O)c1ccc(Br)cc1F	.	.	.	.	/
COc1ccc(NC(=O)CSc2nc3[nH]ncc3c(=O)n2-c2ccccc2C)cc1OC	.	.	.	.	/
CCOP(=O)(OCC)C(NC(=O)Nc1ccc(Cl)cc1)C(N)=O (stereo not given)	.	.	.	45	.
O=S(=O)(NC1CCSc2ccccc21)c1ccc(Cl)nc1 (stereo not given)	.	.	.	28	.
O=C(COc1ccc(S(=O)(=O)N2CCOCC2)cc1)Nc1ccc(Br)cc1	.	.	.	.	/
CCOC(=O)c1c(C)oc2c1cc(NS(=O)(=O)c1ccc(C(=O)O)cc1)c1ccccc12	.	.	.	34	.
CCN(CC)CC(=O)Nc1cccc2c1C(=O)c1ccccc1C2=O	.	.	.	.	/
O=c1cc(-c2ccc(Br)cc2)[nH][nH]1	.	.	.	51	.
COc1ccc2nc(/N=C/c3c(C)[nH]n(-c4ccc(C)cc4)c3=O)sc2c1	.	.	.	31	.
CCOC(=O)Cn1cc(CN2C(C(=O)OC)CN(Cc3ccccc3)CCS2(=O)=O)nn1 (stereo not given)	.	.	.	.	/
CC1(C)Cc2cccc(OCC(=O)OCC(=O)Nc3ccc(C(N)=O)cc3)c2O1	.	.	.	.	/
SMILES	UHRF1 MBD2 ctr	MBD2 inh	LEDGF integ inh	TDP2 absorb	TDP2 confirm
O=C1C=C(Nc2ccc(F)cc2)c2ccccc2C1=O	.	.	.	.	/
Cc1cccc(C=CC(=O)c2ccccc2)c1	.	.	.	.	/
Cc1[nH]n(-c2ccccc2)c(=O)c1C=NCc1ccncc1	.	.	.	27	.
COc1ccc(/C=C/C(=O)NC2CCN(Cc3ccccc3)CC2)cc1OC	.	.	.	28	.
CC(Sc1nc2sc3c(c2c(=O)n1-c1ccccc1)CCCC3)C(=O)O (stereo not given)	.	.	.	.	/
CN1CCN(CC(=O)Nc2nc3ccccc3s2)CC1	.	.	.	25	.
CCOc1ccc(NC2=CC(=O)C(=O)c3ccccc32)cc1	.	.	23	32	40
CC(=O)Nc1ccc(S(=O)(=O)N2CCC(C(=O)Nc3nccs3)CC2)cc1	.	.	.	.	/
NC(=O)COC(=O)CCCSc1nc2ccccc2s1	.	.	.	.	/
CCC(=O)N1C(C(=O)NCc2ccc(OC)cc2)CSC1c1ccc(OC)cc1 (stereo not given)	.	.	.	.	/
COc1ccc(CC(=O)N/N=C/c2cccn2-c2ccc([N+](=O)[O-])cc2)cc1OC	.	.	.	.	/
Cc1cccc(-n2c3nc(=O)[nH]c(=O)c-3cc3cc([N+](=O)[O-])ccc32)c1	.	.	.	54	47
COC(=O)c1ccc2nc(-c3cccc(Br)c3)c(Cc3cccc(Cl)c3)n2c1	.	.	.	.	/
O=C(Cn1cnc([N+](=O)[O-])c1)Nc1ccc(F)c(Cl)c1	.	.	.	29	.
CCCCC(=O)Nc1nnc(SCC(=O)NC2CC2)s1	.	.	.	39	.
O=C(Cn1cnc([N+](=O)[O-])c1)Nc1ccc(Cl)cc1Cl	.	.	.	.	/
Brc1ccccc1OCCN1CCOCC1	.	.	.	26	.
Cn1c(=S)[nH]c2sc3c(c2c1=O)CCC(C(C)(C)C)C3 (stereo not given)	.	.	.	27	.
COC(=O)c1ccc2nc(-c3cccc(Br)c3)c(Cc3cccc(F)c3)n2c1	.	.	.	.	/
O=[N+]([O-])c1cccc(N/N=C/c2cc([N+](=O)[O-])ccc2O)c1	.	.	.	.	/
COc1ccc(N2CCN(CC(=O)N3c4ccccc4CC3C)CC2)cc1 (stereo not given)	.	.	.	26	.
COc1cccc(/C=C2\SC(=S)N(CC(=O)N(C)C3CCS(=O)(=O)C3)C2=O)c1 (stereo not given)	23	.	.	30	.
CCOc1ccc(S(=O)(=O)NCCC(=O)Nc2ncccc2C)cc1	.	.	.	.	/
COc1ccc(CNc2nc3nc(-c4ccccc4)cc(=O)n3[nH]2)cc1OC	.	.	.	33	.
COc1ccc(/C=C2/C(=O)N(Cc3ccccc3)N=C2C)cc1	.	.	.	71	.
SMILES	UHRF1 MBD2 ctr	MBD2 inh	LEDGF integ inh	TDP2 absorb	TDP2 confirm
CCCN1CCN(C(=O)CCCNC(=O)Cn2cnc3sc(C)c(C)c3c2=O)CC1	.	.	.	.	/
CC/S(C)=N/S(=O)(=O)c1ccc(C)cc1 (stereo not given)	.	.	.	.	/
COc1ccc(NC(=S)NC2CCN(Cc3ccccc3)CC2)cc1OC	.	.	.	.	/
CCc1nc(SCC(=O)Nc2cc(C)on2)c2c(C)c(C)sc2n1	.	.	.	.	/
COC(=O)c1c(NC(=O)C2CC2)sc2c1CCN(C(C)=O)C2	.	.	.	.	/
O=S(=O)(c1ccc(S(=O)(=O)N2CCC(O)CC2)cc1)N1CCCC1	.	.	.	25	.
O=C(Cc1nnc(NC(=O)c2ccccc2)s1)N/N=C/c1ccc(O)cc1	.	.	.	.	/
N#Cc1ccc(OCc2ccc(C(=O)O)o2)cc1	.	.	.	26	.
COc1ccccc1OCCn1cc(/C=C(\C#N)C(=O)NCc2ccco2)c2ccccc21	.	.	.	103	.
O=C1C(=C(I)I)c2ccccc2-c2ccccc21	.	.	.	98	88
CC(C)C(=O)Nc1nnc(SCC(=O)NC2CCCC2)s1	93	.	.	33	.
